ARFGAP1 inhibitor = inhibits rat ARF GTPase activating protein 1 | 360,000 compounds, 0.26% hits | Arfgap1-stimulated ARF1 GTP hydrolysis, GDP FP detection | Q62848 | inhibition, % at 16.5 µM;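 active = inhibition above a per-plate limit, mean inhibition of low control wells plus 3 SD, cut at about 25% in these data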;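 note: 0% = DMSO wells with enzyme and 100% = wells lacking Arfgap1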
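Material: rat Arfgap1 GAP domain (His6, aa 1-136), purified enzyme. Also added: human ARF1(Δ1-17)-GTP substrate. Compound dosing: 16.5 µM single point, 1.26% DMSO. Timing: enzyme reaction 120 min at 25 °C after 20 min preincubation. Signal: GDP detection by fluorescence polarization. Read-out basis: percent inhibition of GAP-stimulated GDP formation, scaled between DMSO and no-Arfgap1 medians.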
MsrA inhibitor = inhibitors of bovine MsrA. 360,000 compounds, 0.75% hits. purified bovine MsrA, absorbance read-out. AID 651718. inhibition, % at 15.5 µM; in the data active = inhibition above about 4.5%;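 note: 0% = vehicle wells with enzyme and 100% = reference inhibitor wells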
ASAP1 inh = inhibitors of human ASAP1 ArfGAP activity; Q9ULH1; ASAP1-stimulated ARF1 GTP hydrolysis, GDP FP detection; inhibition, % at 16.5 µM; 360,000 compounds, 0.19% hits; in the data active = inhibition above about 25%;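 note: 0% = vehicle with enzyme and substrate and 100% = no enzyme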
Target sequence (Q9ULH1 325-724 limits assumed): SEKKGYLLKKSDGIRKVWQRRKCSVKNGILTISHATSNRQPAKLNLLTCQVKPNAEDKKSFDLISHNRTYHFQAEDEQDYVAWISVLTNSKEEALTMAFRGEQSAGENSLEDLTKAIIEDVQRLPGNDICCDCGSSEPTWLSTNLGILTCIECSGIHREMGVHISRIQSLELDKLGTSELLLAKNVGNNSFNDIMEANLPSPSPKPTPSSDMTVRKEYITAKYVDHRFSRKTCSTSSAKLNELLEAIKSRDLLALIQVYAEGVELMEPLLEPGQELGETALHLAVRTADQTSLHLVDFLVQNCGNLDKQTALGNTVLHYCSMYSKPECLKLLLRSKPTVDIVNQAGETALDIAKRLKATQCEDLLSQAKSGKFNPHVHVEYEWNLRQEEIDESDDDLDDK
MsrA act = bovine methionine sulfoxide reductase A activation; purified bovine MsrA, absorbance read-out; activation, % at 10.6 µM; 360,000 compounds, 0.3% hits; in the data active = activation above about 7.5%;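 note: 0% = vehicle and 100% = reference activator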
ARFGAP1 inh conf = confirmation of rat ARFGAP1 inhibitors. shares compounds with ARFGAP1 inhibitor. ARFGAP1-stimulated ARF1 GTP hydrolysis, GDP tracer FP. inhibition, % at 16.5 µM. 890 compounds, 30% hits. AID 651608;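 active = average inhibition over triplicates above the hit cutoff set in the earlier primary screen, cut at about 25% in these data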;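 note: 0% = Arfgap1 plus ARF1-GTP with DMSO and 100% = wells lacking Arfgap1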
Active calls of the source: *; . = no result shown. Rows were chosen to be rich in hits. Some 1.4% of all compounds tested hit in one or more screens of this group.

SMILES	ARFGAP1 inhibitor	MsrA inhibitor	ASAP1 inh	MsrA act	ARFGAP1 inh conf
Cc1cccc(NC(=O)C2(c3cccs3)CCOCC2)c1	35*	0	-12	-3	4
CCOc1ccc(-c2nnn(CC(=O)NCc3ccc4c(c3)OCO4)n2)cc1	29*	1	-3	-7	12
CCCCCn1c(=O)[nH]c2cc(C(=O)N3CCN(C(=O)OCC)CC3)ccc2c1=O	25*	0	-6	-2	5
N#C/C(=C/c1ccc(N2CCCC2)c([N+](=O)[O-])c1)c1nc2ccccc2[nH]1	-13	1	2	0	.
COc1cccc(-n2c(=O)c3ccccc3n3c(=S)[nH]nc23)c1	-17	2	-11	3	.
Cc1n[nH]c(=O)c2c(NC(=O)CSc3nncs3)oc(C)c12	-1	1	4	4	.
COc1ccc(C(=O)c2cnc(/N=C/N(C)C)s2)cc1	4	4	-7	-11	.
Cc1c(C)c2ccc(OCC(=O)NCCc3c[nH]c4ccccc34)c(C)c2oc1=O	25*	0	15	-5	6
CCCN1CCN(c2ccc([N+](=O)[O-])cc2C#N)CC1	7	3	-1	-2	.
O=C(NNC(=S)NC1CCCCC1)c1sc2ccccc2c1Cl	25*	1	17	-5	60*
CCn1c(C)c(C(C)=O)c(N2CCN(c3ccc(OC)cc3)CC2)nc1=S	41*	0	2	-9	3
CC1CCCCC1NC(=O)c1ccc(-n2cncn2)cc1 (configuration not stated)	-9	-1	-1	-1	.
COc1cc(C(=O)O/N=C2\CCCc3c2ccc(OC)c3[N+](=O)[O-])cc(OC)c1OC	25*	0	11	-8	-7
CC(C)(CO)CNC1CCCN(C2Cc3ccccc3C2)C1 (configuration not stated)	25*	1	7	4	3
COc1cc(NC(=O)COc2ccc([N+](=O)[O-])cc2)ccc1NC(=O)c1ccco1	58*	1	12	0	75*
O=C(c1ccc(-c2nc3ccccc3s2)o1)N1CCN(c2ccccc2O)CC1	5	3	0	-2	.
Cn1nc(-c2ccc(C(=O)Nc3cccnc3)cc2)c2ccccc2c1=O	25*	1	-2	0	1
O=C(/C=C/c1ccco1)Nc1cccc(S(=O)(=O)N2CCOCC2)c1	-8	2	-11	-6	.
COc1ccc(-c2nnn(CC(=O)NCc3ccc4c(c3)OCO4)n2)cc1OC	6	0	11	-2	.
O=C1NC(Cc2ccccc2)c2nc3cc(F)ccc3c(=O)n2-c2ncccc21 (configuration not stated)	15	0	9	-2	.
O=C(Nc1ccc(CN2CCOCC2)cc1)c1ccc(-c2cc(Cl)ccc2Cl)o1	37*	0	13	-4	25*
S=C1Nc2ccccc2CS1	-5	2	1	-7	.
C[C@@H](NC(=O)c1[nH]cnc1C(=O)Nc1cccc(Cl)c1)c1ccccc1	7	0	14	-2	.
COc1ccc(Br)c(C=O)c1OS(=O)(=O)c1ccc(C)cc1	-20	0	-24	-3	.
O=c1ccc2ccc(O[C@@H]3O[C@H](CO[C@@H]4OC[C@](O)(CO)[C@H]4O)[C@@H](O)[C@H](O)[C@H]3O)cc2o1	-4	0	-1	-4	.
Cc1cnc2nc(-c3ccccc3)ccc2c1	26*	1	4	-4	3
COc1cccc(CNC(=O)Cn2c(=O)c3cccn3c3ccccc32)c1	-2	1	4	0	.
[2H]C([2H])(CCOS(N)(=O)=O)c1ccccc1	2	0	2	-1	.
COc1ccc(Cl)cc1N1C(=O)CC(N2CCN(S(=O)(=O)c3ccccc3F)CC2)C1=O (configuration not stated)	2	0	-13	1	.
O=C(NCc1cccs1)c1cc2c(s1)-c1ccccc1OC2	47*	2	4	-5	47*

Bioassay records: PubChem BioAssay, The Scripps Research Institute Molecular Screening Center
